ChEMBL document CHEMBL1821634, “Design and synthesis of (+)-discodermolide-paclitaxel hybrids leading to enhanced biological activity” (J Med Chem, 2011)
pIC50: −log10 of the molar value. The source made the active and inactive calls. No cut-off for these calls is given here.

Key:
A549 = test: Antiproliferative activity against human A549 cells after 72 hrs by SRB method; type: functional, cell-based; details: A549, 72 h
Method in brief: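 Cells kept in RPMI with 10% FBS; 800 A549 cells seeded per well, drugs added at increasing concentrations 18 h after plating. Incubated 72 h at 37 °C, then fixed and stained with SRB. IC50 taken as concentration inhibiting growth by 50%.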

MCF7 = test: Antiproliferative activity against human MCF7 cells after 96 hrs by SRB method; type: functional, cell-based; details: MCF7, 96 h
Method in brief: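 MCF-7 cells grown in RPMI plus 10% fetal bovine serum, seeded at 2000 per well. Increasing drug concentrations added 18 h post-plating. Incubation for 96 h at 37 °C, with the later fixation allowing for growth rate, then SRB staining. IC50 is the concentration giving 50% growth inhibition.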

Bos taurus = species: Bos taurus; test: Induction of bovine brain tubulin polymerization at 3 uM after 30 mins by SDS-PAGE
Method in brief: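 Tubulin (2.5 μM) in 0.1 M MES, 1 mM EGTA, 1 mM MgCl₂ with 2 mM GTP, incubated with drug at 3 μM for 30 min at 37 °C. Polymer pelleted at 120000g, 37 °C, 1 h. Pellet dissolved in SDS sample buffer and analysed by SDS-PAGE.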

pIC50 (A549)	pIC50 (MCF7)	Activity (Bos taurus)	Structure (SMILES)
8.42	8.57	Active	C=C/C=C\[C@H](C)[C@H](OC(=O)NCCCCNC(=O)c1ccc(N=[N+]=[N-])cc1)[C@@H](C)[C@H](O)[C@@H](C)C/C(C)=C\[C@H](C)[C@@H](O)[C@@H](C)/C=C\[C@@H](O)C[C@@H]1OC(=O)[C@H](C)[C@@H](O)[C@H]1C
8.58	8.72	Active	C=C/C=C\[C@H](C)[C@H](OC(=O)NCCCNC(=O)c1ccc(C2(C(F)(F)F)N=N2)cc1)[C@@H](C)[C@H](O)[C@@H](C)C/C(C)=C\[C@H](C)[C@@H](O)[C@@H](C)/C=C\[C@@H](O)C[C@@H]1OC(=O)[C@H](C)[C@@H](O)[C@H]1C
8.50	9.04	–	CC(=O)O[C@H]1C(=O)[C@@]2(C)[C@H]([C@H](OC(=O)c3ccccc3)[C@]3(O)C[C@H](OC(=O)[C@H](O)[C@@H](NC(=O)c4ccccc4)c4ccccc4)C(C)=C1C3(C)C)[C@]1(OC(C)=O)CO[C@@H]1C[C@@H]2O [PACLITAXEL]
8.98	8.78	Active	C=C/C=C\[C@H](C)[C@H](OC(=O)NCCCNC(=O)c1cccc(N=[N+]=[N-])c1)[C@@H](C)[C@H](O)[C@@H](C)C/C(C)=C\[C@H](C)[C@@H](O)[C@@H](C)/C=C\[C@@H](O)C[C@@H]1OC(=O)[C@H](C)[C@@H](O)[C@H]1C
8.25	8.44	Active	C=C/C=C\[C@H](C)[C@H](OC(=O)NCCNC(=O)c1ccc(N=[N+]=[N-])cc1)[C@@H](C)[C@H](O)[C@@H](C)C/C(C)=C\[C@H](C)[C@@H](O)[C@@H](C)/C=C\[C@@H](O)C[C@@H]1OC(=O)[C@H](C)[C@@H](O)[C@H]1C
8.92	8.72	Active	C=C/C=C\[C@H](C)[C@H](OC(=O)NCCCNC(=O)c1ccc(N=[N+]=[N-])cc1)[C@@H](C)[C@H](O)[C@@H](C)C/C(C)=C\[C@H](C)[C@@H](O)[C@@H](C)/C=C\[C@@H](O)C[C@@H]1OC(=O)[C@H](C)[C@@H](O)[C@H]1C

Structure (SMILES)	pIC50 (A549)	pIC50 (MCF7)	Activity (Bos taurus)
C=C/C=C\[C@H](C)[C@H](OC(N)=O)[C@@H](C)[C@H](O)[C@@H](C)C/C(C)=C\[C@H](C)[C@@H](O)[C@@H](C)/C=C\[C@@H](O)C[C@@H]1OC(=O)[C@H](C)[C@@H](O)[C@H]1C [DISERMOLIDE]	8.03	8.10	Active
